{"data": "Results pooled from the literature", "target": "Dual specificity tyrosine-phosphorylation-regulated kinase 1A (DYRK1A, Homo sapiens, UniProt Q13627)", "note": "Lines come from different studies, so protocols differ."}
{"Structure (SMILES)": "c1cnc(-c2nnc3sc(C45CC6CC(CC(C6)C4)C5)nn23)cn1", "read-out": "enzyme activity", "action": "inhibitor", "technique": "ADP detection", "concentration": "10 µM", "quantity": "inhibition", "value": "8.44%"}
{"Structure (SMILES)": "COc1ccc2oc(-c3ccc4nc(N)oc4c3)c/c(=N\\c3ccccc3NC(=O)CCN)c2c1", "read-out": "binding", "technique": "competition with immobilised ligand", "concentration": "1 µM", "quantity": "remaining binding", "value": "111%"}
{"Structure (SMILES)": "C1=C/COCc2cc(ccc2OCCN2CCCC2)Nc2nccc(n2)-c2cccc(c2)COC/1", "read-out": "binding", "concentration": "0.1 µM", "quantity": "remaining binding", "value": "52%"}
{"Structure (SMILES)": "CCCCC(=O)Nc1ccc(-c2ccc3ncn(CCC)c(=O)c3c2)cn1", "read-out": "binding", "technique": "competition with immobilised ligand", "concentration": "0.5 µM", "quantity": "remaining binding", "value": "81%"}
{"Structure (SMILES)": "CC(=O)ON=C1C=CC(=C(C#N)c2ccccc2)C=C1", "read-out": "enzyme activity", "action": "inhibitor", "technique": "ADP detection", "concentration": "2 µM", "quantity": "activity vs control", "value": "99%"}
{"Structure (SMILES)": "C[C@H]1CC[C@H](n2c3cnccc3c3cnc(Nc4ccc5c(n4)CCN(C(=O)CO)C5)nc32)CC1", "read-out": "cell-free assay", "concentration": "1 µM", "quantity": "remaining signal", "value": "0%"}
{"Structure (SMILES)": "O=[N+]1C=CC(=C2C=CN([O-])C=C2)C=C1", "read-out": "enzyme activity", "action": "inhibitor", "technique": "ADP detection", "concentration": "10 µM", "quantity": "inhibition", "value": "52.8%"}
{"Structure (SMILES)": "CC#CC(=O)N1CCC[C@H]1c1nc(-c2ccc(C(=O)Nc3ccccn3)cc2)c2c(N)nccn12", "read-out": "enzyme activity", "action": "inhibitor", "concentration": "1 µM", "quantity": "inhibition", "value": "3%"}
{"Structure (SMILES)": "CCOC(=O)c1c(NC(=O)CCC(=O)OC)sc2c1CCCC2", "read-out": "enzyme activity", "action": "inhibitor", "technique": "ADP detection", "concentration": "10 µM", "quantity": "inhibition", "value": "18.3%"}
{"Structure (SMILES)": "CN1CCN(C(=O)c2ccc(NC(=O)Nc3ccc(N(C)c4ccnc(Nc5ccc(CS(C)(=O)=O)cc5)n4)cc3)cc2)CC1", "read-out": "binding", "concentration": "1 µM", "quantity": "remaining binding", "value": "62%"}
{"Structure (SMILES)": "CC(C)S(=O)(=O)c1ccc2nccc(Nc3ccc4sc(C5CCCC5)nc4c3)c2c1", "read-out": "enzyme activity", "action": "inhibitor", "concentration": "1 µM", "quantity": "activity vs control", "value": "103%"}
{"Structure (SMILES)": "C=C(C)C1CCC(C)=C1COC(=O)c1cc([N+](=O)[O-])cc([N+](=O)[O-])c1 (stereo not shown)", "read-out": "enzyme activity", "action": "inhibitor", "technique": "ADP detection", "concentration": "10 µM", "quantity": "inhibition", "value": "10.3%"}
{"Structure (SMILES)": "C=CC(=O)N1CCC([C@@H]2CCNc3c(C(N)=O)c(-c4ccc(Oc5ccccc5)cc4)nn32)CC1", "read-out": "cell-free assay", "concentration": "1 µM", "quantity": "inhibition", "value": "3%"}
